Measurements as given in ChEMBL document CHEMBL1124795, “Synthesis and cytotoxicity of deoxyadenosine analogues: isomer distribution in the sodium salt glycosylation of 2,6-disubstituted purines” (J Med Chem, 1990).
Activity calls are given as the source filed them. No cut-off for these calls is given here.

Key:
PHA-Ly [1] = experiment: In vitro toxicity which caused 50% decrease in [14C]- leucine incorporation by the PHA-LY cells in culture at 40 uM; IN-Inactive; format: functional, cell-based; conditions: Homo sapiens
How it was run: (§1)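 Cells seeded at 10⁴ per well and exposed to compounds for 3 days in RPMI 1640 with 10% fetal calf serum, glutamine and antibiotics, at 37 °C under 5% CO₂. [¹⁴C]-L-leucine (0.5 μCi/mL) was present for the final 24 h. Protein was precipitated with 0.2 N perchloric acid, collected on glass-fibre filters and scintillation-counted. ID50 (μM, 50% drop in incorporation) was read from triplicate dose-response curves.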

NALL-1 [2] = experiment: In vitro toxicity which caused 50% decrease in [14C]- leucine incorporation by the NALL-1 cells in culture at 40 uM; IN-Inactive; format: functional, cell-based; conditions: Homo sapiens; how it was run: as §1
B-95-8 cell line [3] = experiment: In vitro toxicity which caused 50% decrease in [14C]- leucine incorporation by the B-95-8 cells in culture at 40 uM; IN-Inactive; format: functional, cell-based; how it was run: as §1
HL-60 [4] = experiment: In vitro toxicity which caused 50% decrease in [14C]- leucine incorporation by the HL-60 cells in culture at 40 uM; IN-Inactive; format: functional, cell-based; conditions: Homo sapiens; how it was run: as §1
MOLT-4 [5] = experiment: In vitro toxicity which caused 50% decrease in [14C]- leucine incorporation by the MOLT-4 cells in culture at 40 uM; IN-Inactive; format: functional, cell-based; conditions: Homo sapiens; how it was run: as §1
K562 [6] = experiment: In vitro toxicity which caused 50% decrease in [14C]- leucine incorporation by the K-562 cells in culture at 40 uM; IN-Inactive; format: functional, cell-based; conditions: Homo sapiens; how it was run: as §1
Raji [7] = experiment: In vitro toxicity which caused 50% decrease in [14C]- leucine incorporation by the Raji cells in culture at 40 uM; IN-Inactive; format: functional, cell-based; conditions: Homo sapiens; how it was run: as §1
U-937 [8] = experiment: In vitro toxicity which caused 50% decrease in [14C]- leucine incorporation by the U-937 cells in culture at 40 uM; IN-Inactive; format: functional, cell-based; conditions: Homo sapiens; how it was run: as §1
PHA-Ly [9] = experiment: In vitro toxicity which caused 50% decrease in [14C]- leucine incorporation by the PHA-LY cells in culture.; format: functional; conditions: Homo sapiens, read-out: ID50 (the source's name); how it was run: as §1
U-937 [10] = experiment: (§2) In vitro toxicity which caused 50% decrease in [14C]- leucine incorporation by the U-937 cells in culture.; format: functional; conditions: Homo sapiens, read-out: ID50 (the source's name); how it was run: as §1
NALL-1 [11] = experiment: (§3) In vitro toxicity which caused 50% decrease in [14C]- leucine incorporation by the NALL-1 cells in culture.; format: functional; conditions: Homo sapiens, read-out: ID50 (the source's name); how it was run: as §1
HL-60 [12] = experiment: In vitro toxicity which caused 50% decrease in [14C]- leucine incorporation by the HL-60 cells in culture.; format: functional; conditions: Homo sapiens, read-out: ID50 (the source's name); how it was run: as §1
K562 [13] = experiment: In vitro toxicity which caused 50% decrease in [14C]- leucine incorporation by the K-562 cells in culture.; format: functional; conditions: Homo sapiens, read-out: ID50 (the source's name); how it was run: as §1
Raji [14] = experiment: (§4) In vitro toxicity which caused 50% decrease in [14C]- leucine incorporation by the Raji cells in culture.; format: functional; conditions: Homo sapiens, read-out: ID50 (the source's name); how it was run: as §1
B-95-8 cell line [15] = experiment: In vitro toxicity which caused 50% decrease in [14C]- leucine incorporation by the B-95-8 cells in culture.; format: functional, Callitrichidae; conditions: Saguinus oedipus, read-out: ID50 (the source's name); how it was run: as §1
MOLT-4 [16] = experiment: (§5) In vitro toxicity which caused 50% decrease in [14C]- leucine incorporation by the MOLT-4 cells in culture.; format: functional; conditions: Homo sapiens, read-out: ID50 (the source's name); how it was run: as §1
MOLT-4 [17] = experiment: as §5; format: cell-based; conditions: human, read-out: ID50 (the source's name); how it was run: as §1
NALL-1 [18] = experiment: as §3; format: cell-based; conditions: human, read-out: ID50 (the source's name); how it was run: as §1
U-937 [19] = experiment: as §2; format: cell-based; conditions: human, read-out: ID50 (the source's name); how it was run: as §1
Raji [20] = experiment: as §4; format: cell-based; conditions: human, read-out: ID50 (the source's name); how it was run: as §1

| Structure (SMILES) | ID50 (PHA-Ly [1]) | ID50 (NALL-1 [2]) | ID50 (B-95-8 cell line [3]) | ID50 (HL-60 [4]) | ID50 (MOLT-4 [5]) | ID50 (K562 [6]) | ID50 (Raji [7]) | ID50 (U-937 [8]) | IC50 (PHA-Ly [9]) | IC50 (U-937 [10]) | IC50 (NALL-1 [11]) | IC50 (HL-60 [12]) | IC50 (K562 [13]) | IC50 (Raji [14]) | IC50 (B-95-8 cell line [15]) | IC50 (MOLT-4 [16]) | CC50 (MOLT-4 [17]) | CC50 (NALL-1 [18]) | CC50 (U-937 [19]) | CC50 (Raji [20]) |
| --- | --- | --- | --- | --- | --- | --- | --- | --- | --- | --- | --- | --- | --- | --- | --- | --- | --- | --- | --- | --- |
| CN(C)c1nc(N(C)C)c2ncn([C@@H]3C[C@@H](O)[C@H](CO)O3)c2n1 | inactive | inactive | inactive | inactive | inactive | inactive | inactive | inactive | – | – | – | – | – | – | – | – | – | – | – | – |
| CSc1nc(N(C)C)c2ncn([C@@H]3C[C@@H](O)[C@H](CO)O3)c2n1 | – | – | – | – | – | – | – | – | 260 µM | 126 µM | 188 µM | > 300 µM | > 300 µM | 233 µM | 116 µM | 172 µM | – | – | – | – |
| CN(C)c1nc(Br)nc2c1ncn2[C@@H]1C[C@@H](O)[C@H](CO)O1 | – | – | – | – | – | – | – | – | 88 µM | 164 µM | 290 µM | > 300 µM | > 300 µM | > 300 µM | > 300 µM | > 300 µM | – | – | – | – |
| CN(C)c1nc(N)c2ncn([C@@H]3C[C@@H](O)[C@H](CO)O3)c2n1 | – | – | – | – | – | – | – | – | > 300 µM | > 300 µM | > 300 µM | > 300 µM | > 300 µM | 125 µM | 182 µM | > 300 µM | – | – | – | – |
| Nc1nc(Br)nc2c1ncn2[C@@H]1C[C@@H](O)[C@H](CO)O1 | – | – | – | – | – | – | – | – | 1.6 µM | – | – | 41 µM | 83 µM | – | 6 µM | – | 3.2 µM | 12 µM | 800 nM | 700 nM |
| CSc1nc(N)c2ncn([C@@H]3C[C@@H](O)[C@H](CO)O3)c2n1 | – | – | – | – | – | – | – | – | 82 µM | > 300 µM | 96 µM | > 300 µM | > 300 µM | 107 µM | > 300 µM | > 300 µM | – | – | – | – |
| CNc1nc(SC)nc2c1ncn2[C@@H]1C[C@@H](O)[C@H](CO)O1 | – | – | – | – | – | – | – | – | 81 µM | > 300 µM | 186 µM | > 300 µM | > 300 µM | > 300 µM | > 300 µM | > 300 µM | – | – | – | – |
| CSc1nc(SC)c2ncn([C@@H]3C[C@@H](O)[C@H](CO)O3)c2n1 | – | – | – | – | – | – | – | – | 167 µM | > 300 µM | 173 µM | > 300 µM | > 300 µM | 170 µM | 225 µM | 141 µM | – | – | – | – |
| CNc1nc(Br)nc2c1ncn2[C@@H]1C[C@@H](O)[C@H](CO)O1 | – | – | – | – | – | – | – | – | 30 µM | 140 µM | 230 µM | 143 µM | 110 µM | 80 µM | 253 µM | 177 µM | – | – | – | – |
